{"source": "ChEMBL document CHEMBL5661979", "about": "“Pharmacological inhibition of BMK1 suppresses tumor growth through promyelocytic leukemia protein” (Cancer Cell, 2010)", "key": {"[1]": {"target": "T1, Mitogen-activated protein kinase 14 (Homo sapiens, UniProt Q16539)", "T1 sequence (Q16539 whole entry)": "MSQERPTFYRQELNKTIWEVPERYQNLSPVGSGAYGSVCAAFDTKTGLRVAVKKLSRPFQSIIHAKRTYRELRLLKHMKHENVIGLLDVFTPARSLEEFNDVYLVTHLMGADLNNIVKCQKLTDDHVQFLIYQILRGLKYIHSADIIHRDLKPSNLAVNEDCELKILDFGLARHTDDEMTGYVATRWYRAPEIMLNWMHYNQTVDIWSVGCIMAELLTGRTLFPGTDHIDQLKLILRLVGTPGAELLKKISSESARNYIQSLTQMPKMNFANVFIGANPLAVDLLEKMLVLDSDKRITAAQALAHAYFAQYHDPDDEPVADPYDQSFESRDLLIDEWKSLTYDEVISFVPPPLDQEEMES", "assay": "Inhibition of P38alpha interaction site in human HeLa cells lysate at 10 uM pre incubated for 15 mins followed by ATP acyl phosphate probe addition and measured after 10 mins by LC-MS/MS analysis relative to control", "type": "subcellular", "conditions": "time 25.0 min"}, "[2]": {"target": "Mitogen-activated protein kinase kinase kinase 8 (Homo sapiens, UniProt P41279)", "sequence (P41279 whole entry)": "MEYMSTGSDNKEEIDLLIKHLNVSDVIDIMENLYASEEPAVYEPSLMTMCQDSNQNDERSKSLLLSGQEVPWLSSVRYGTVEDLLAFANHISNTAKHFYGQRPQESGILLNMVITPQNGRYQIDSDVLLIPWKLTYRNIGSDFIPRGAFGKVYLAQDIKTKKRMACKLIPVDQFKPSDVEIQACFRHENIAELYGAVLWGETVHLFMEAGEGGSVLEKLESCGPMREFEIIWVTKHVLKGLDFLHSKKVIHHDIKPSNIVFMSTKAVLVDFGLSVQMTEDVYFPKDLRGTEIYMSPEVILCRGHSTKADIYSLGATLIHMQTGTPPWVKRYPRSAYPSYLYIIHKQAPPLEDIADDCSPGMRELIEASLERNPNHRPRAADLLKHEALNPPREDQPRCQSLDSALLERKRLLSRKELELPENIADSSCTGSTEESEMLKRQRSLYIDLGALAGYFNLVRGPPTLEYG", "assay": "Inhibition of COT in human HeLa cells lysate pre incubated for 15 mins followed by ADP acyl phosphate probe addition and measured after 10 mins by LC-MS/MS analysis", "type": "subcellular"}, "[3]": {"assay": "Inhibition of MAP3K2/MAP3K3 in human HeLa cells lysate at 50 uM pre incubated for 15 mins followed by ADP acyl phosphate probe addition and measured after 10 mins by LC-MS/MS analysis relative to control", "conditions": "25 min, condition cancer"}, "[4]": {"target": "T2, Dual specificity mitogen-activated protein kinase kinase 5 (Homo sapiens) (UniProt Q13163)", "T2 sequence (whole entry)": "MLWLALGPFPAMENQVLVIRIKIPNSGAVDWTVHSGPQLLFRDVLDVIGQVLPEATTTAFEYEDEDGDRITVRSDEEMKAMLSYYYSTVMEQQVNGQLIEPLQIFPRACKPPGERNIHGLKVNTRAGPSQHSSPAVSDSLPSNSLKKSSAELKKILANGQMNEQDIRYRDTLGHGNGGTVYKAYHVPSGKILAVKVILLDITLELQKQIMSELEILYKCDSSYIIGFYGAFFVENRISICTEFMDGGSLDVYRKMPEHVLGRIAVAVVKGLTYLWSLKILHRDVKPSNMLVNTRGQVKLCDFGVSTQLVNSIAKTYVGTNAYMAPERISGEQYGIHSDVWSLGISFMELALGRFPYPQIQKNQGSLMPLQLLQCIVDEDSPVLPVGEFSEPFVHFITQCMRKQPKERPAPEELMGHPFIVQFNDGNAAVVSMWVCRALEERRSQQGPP", "assay": "Inhibition of MAP2K5 in human HeLa cells lysate at 2 uM pre incubated for 15 mins followed by ADP acyl phosphate probe addition and measured after 10 mins by LC-MS/MS analysis relative to control", "type": "subcellular", "conditions": "time 25.0 min"}, "[5]": {"target": "Serine/threonine-protein kinase PLK4 (Homo sapiens) (UniProt O00444)", "assay": "Inhibition of recombinant Flag-tagged PLK4 (unknown origin) expressed in HEK293 cells at 0.08 to 10 uM in presence of 32P-gamma-ATP", "type": "cell-based", "conditions": "dose 0.08-10 µM"}, "[6]": {"target": "T3, Serine/threonine-protein kinase PLK1 (Homo sapiens, UniProt P53350)", "T3 sequence (P53350 whole entry)": "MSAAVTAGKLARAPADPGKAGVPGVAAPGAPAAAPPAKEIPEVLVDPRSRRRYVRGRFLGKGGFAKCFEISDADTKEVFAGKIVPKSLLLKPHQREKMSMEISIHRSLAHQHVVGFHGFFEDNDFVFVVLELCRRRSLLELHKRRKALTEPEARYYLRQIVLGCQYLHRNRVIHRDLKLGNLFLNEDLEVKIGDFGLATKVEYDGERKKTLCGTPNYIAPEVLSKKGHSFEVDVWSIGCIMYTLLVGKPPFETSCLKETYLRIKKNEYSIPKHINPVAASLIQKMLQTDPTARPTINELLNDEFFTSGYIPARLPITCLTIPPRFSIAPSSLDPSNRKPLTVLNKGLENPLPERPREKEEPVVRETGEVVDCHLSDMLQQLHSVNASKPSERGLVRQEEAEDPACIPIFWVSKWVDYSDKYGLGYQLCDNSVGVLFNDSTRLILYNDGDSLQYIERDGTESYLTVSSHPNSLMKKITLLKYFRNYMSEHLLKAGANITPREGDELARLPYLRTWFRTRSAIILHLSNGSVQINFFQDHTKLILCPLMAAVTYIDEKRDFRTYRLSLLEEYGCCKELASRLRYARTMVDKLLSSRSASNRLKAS", "assay": "Inhibition of PLK1 K2 site in human HeLa cells lysate pre incubated for 15 mins followed by ATP acyl phosphate probe addition and measured after 10 mins by LC-MS/MS analysis", "type": "subcellular"}, "[7]": {"target": "Serine/threonine-protein kinase Sgk1 (Homo sapiens, UniProt O00141)", "sequence (O00141 whole entry)": "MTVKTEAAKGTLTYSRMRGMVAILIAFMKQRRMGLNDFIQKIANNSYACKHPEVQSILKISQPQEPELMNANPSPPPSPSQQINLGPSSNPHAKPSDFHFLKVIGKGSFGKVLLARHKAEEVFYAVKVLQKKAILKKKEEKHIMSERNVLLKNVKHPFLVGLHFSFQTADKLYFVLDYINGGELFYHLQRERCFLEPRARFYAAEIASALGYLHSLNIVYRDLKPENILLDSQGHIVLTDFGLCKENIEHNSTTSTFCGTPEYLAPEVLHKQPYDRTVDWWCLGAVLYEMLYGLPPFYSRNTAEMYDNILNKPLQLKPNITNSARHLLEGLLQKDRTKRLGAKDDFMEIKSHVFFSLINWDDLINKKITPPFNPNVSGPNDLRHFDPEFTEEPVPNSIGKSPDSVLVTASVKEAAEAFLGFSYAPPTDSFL", "assay": "Inhibition of SGK1 in human HeLa cells lysate pre incubated for 15 mins followed by ADP acyl phosphate probe addition and measured after 10 mins by LC-MS/MS analysis", "type": "subcellular"}, "[8]": {"target": "T4, Calcium/calmodulin-dependent protein kinase type 1D (Homo sapiens, UniProt Q8IU85)", "assay": "Inhibition of CAMK1d in human HeLa cells lysate at 2 uM pre incubated for 15 mins followed by ADP acyl phosphate probe addition and measured after 10 mins by LC-MS/MS analysis relative to control", "type": "subcellular", "conditions": "time 25.0 min", "how_it_was_run": "(§1)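 KiNativ-type profiling in HeLa lysate (5 mg/mL total protein). Lysate preincubated 15 min with inhibitor at 50, 10, 2, 0.8 or 0 μM, then ATP or ADP acylphosphate probe added (5 μM final) for 10 min. Reaction stopped with urea and analysed by targeted MS, using up to four fragment ions per kinase peptide-probe conjugate. % inhibition calculated against untreated lysate. Duplicate reactions.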"}, "[9]": {"target": "Serine/threonine-protein kinase MRCK beta (Homo sapiens, UniProt Q9Y5S2)", "assay": "Inhibition of MRCKB in human HeLa cells lysate at 50 uM pre incubated for 15 mins followed by ATP acyl phosphate probe addition and measured after 10 mins by LC-MS/MS analysis relative to control", "type": "subcellular", "conditions": "time 25.0 min"}, "[10]": {"target": "T5, Phosphatidylinositol 5-phosphate 4-kinase type-2 alpha (Homo sapiens, UniProt P48426)", "T5 sequence (P48426 whole entry)": "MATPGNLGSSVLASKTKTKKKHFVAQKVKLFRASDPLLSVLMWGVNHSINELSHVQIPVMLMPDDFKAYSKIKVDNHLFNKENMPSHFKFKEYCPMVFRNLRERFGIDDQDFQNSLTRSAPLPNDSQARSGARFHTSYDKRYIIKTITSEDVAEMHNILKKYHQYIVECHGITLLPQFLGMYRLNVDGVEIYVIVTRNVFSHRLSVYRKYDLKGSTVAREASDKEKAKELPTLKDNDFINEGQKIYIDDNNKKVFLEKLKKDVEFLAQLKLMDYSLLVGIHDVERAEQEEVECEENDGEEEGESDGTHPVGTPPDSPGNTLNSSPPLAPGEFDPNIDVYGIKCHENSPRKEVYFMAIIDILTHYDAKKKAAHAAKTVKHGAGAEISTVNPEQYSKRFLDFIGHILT", "assay": "Inhibition of PIP5K2A in human HeLa cells lysate pre incubated for 15 mins followed by ATP acyl phosphate probe addition and measured after 10 mins by LC-MS/MS analysis", "type": "subcellular"}, "[11]": {"target": "T4, Calcium/calmodulin-dependent protein kinase type 1D", "assay": "Inhibition of CAMK1d in human HeLa cells lysate pre incubated for 15 mins followed by ADP acyl phosphate probe addition and measured after 10 mins by LC-MS/MS analysis", "type": "subcellular", "how_it_was_run": "as §1"}, "[12]": {"target": "T3, Serine/threonine-protein kinase PLK1", "assay": "Inhibition of PLK1 in human HeLa cells lysate at 2 uM pre incubated for 15 mins followed by ADP acyl phosphate probe addition and measured after 10 mins by LC-MS/MS analysis relative to control", "type": "subcellular", "conditions": "time 25.0 min"}, "[13]": {"target": "Ribosomal protein S6 kinase alpha-5 (Homo sapiens, UniProt O75582)", "sequence (O75582 whole entry, looked up, the tested form may be a part)": "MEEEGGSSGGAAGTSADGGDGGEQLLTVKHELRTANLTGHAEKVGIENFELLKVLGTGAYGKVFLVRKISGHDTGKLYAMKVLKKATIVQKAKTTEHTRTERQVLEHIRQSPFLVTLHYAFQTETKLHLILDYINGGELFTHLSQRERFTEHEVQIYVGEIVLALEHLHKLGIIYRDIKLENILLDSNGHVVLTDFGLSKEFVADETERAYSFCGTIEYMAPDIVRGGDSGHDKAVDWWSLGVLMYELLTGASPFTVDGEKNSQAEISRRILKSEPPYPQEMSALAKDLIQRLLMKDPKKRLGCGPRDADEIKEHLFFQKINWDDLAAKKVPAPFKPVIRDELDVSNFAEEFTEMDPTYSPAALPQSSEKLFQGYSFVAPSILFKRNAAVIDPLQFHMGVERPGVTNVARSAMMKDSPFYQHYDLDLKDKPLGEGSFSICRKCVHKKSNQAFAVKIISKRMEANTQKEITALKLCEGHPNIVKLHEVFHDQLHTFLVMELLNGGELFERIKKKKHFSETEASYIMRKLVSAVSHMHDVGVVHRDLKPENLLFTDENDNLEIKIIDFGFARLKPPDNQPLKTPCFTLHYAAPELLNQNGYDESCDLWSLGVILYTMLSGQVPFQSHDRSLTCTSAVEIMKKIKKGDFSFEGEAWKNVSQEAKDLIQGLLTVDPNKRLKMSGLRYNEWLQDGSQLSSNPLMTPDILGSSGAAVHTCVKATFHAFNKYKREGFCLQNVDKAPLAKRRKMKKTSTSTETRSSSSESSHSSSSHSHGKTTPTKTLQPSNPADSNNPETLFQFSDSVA", "assay": "Inhibition of MSK1 domain 1 K1 site in human HeLa cells lysate at 2 uM pre incubated for 15 mins followed by ADP acyl phosphate probe addition and measured after 10 mins by LC-MS/MS analysis relative to control", "type": "subcellular", "conditions": "time 25.0 min"}, "[14]": {"target": "Rho-associated protein kinase (Homo sapiens, UniProt O75116+Q13464)", "assay": "Inhibition of ROCK1/2 in human HeLa cells lysate at 2 uM pre incubated for 15 mins followed by ATP acyl phosphate probe addition and measured after 10 mins by LC-MS/MS analysis relative to control", "type": "subcellular", "conditions": "time 25.0 min"}, "RPS6KA1/RPS6KA2/RPS6KA3": {"target": "RPS6KA1/RPS6KA2/RPS6KA3 (Homo sapiens, UniProt P51812+Q15349+Q15418)", "sequence (P51812 whole entry, looked up)": "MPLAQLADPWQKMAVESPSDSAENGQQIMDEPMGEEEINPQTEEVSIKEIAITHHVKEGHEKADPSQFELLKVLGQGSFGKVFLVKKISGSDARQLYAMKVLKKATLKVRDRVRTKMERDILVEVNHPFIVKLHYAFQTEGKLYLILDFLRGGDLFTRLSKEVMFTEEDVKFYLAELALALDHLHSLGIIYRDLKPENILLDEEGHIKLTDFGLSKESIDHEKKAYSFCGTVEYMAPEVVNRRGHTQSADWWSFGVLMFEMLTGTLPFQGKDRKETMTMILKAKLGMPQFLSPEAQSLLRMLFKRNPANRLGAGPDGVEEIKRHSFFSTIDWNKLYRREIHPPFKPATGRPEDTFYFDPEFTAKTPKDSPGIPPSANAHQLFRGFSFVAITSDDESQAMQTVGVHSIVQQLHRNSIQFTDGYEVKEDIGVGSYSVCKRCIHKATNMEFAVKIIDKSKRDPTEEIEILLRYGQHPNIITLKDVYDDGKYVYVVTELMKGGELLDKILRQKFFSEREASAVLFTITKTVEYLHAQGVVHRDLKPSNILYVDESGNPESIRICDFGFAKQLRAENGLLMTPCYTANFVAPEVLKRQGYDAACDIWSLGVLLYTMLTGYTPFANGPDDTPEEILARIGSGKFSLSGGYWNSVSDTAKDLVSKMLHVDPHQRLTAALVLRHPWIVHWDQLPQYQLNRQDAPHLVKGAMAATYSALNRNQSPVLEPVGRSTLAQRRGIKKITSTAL", "sequence (Q15349 whole entry, looked up)": "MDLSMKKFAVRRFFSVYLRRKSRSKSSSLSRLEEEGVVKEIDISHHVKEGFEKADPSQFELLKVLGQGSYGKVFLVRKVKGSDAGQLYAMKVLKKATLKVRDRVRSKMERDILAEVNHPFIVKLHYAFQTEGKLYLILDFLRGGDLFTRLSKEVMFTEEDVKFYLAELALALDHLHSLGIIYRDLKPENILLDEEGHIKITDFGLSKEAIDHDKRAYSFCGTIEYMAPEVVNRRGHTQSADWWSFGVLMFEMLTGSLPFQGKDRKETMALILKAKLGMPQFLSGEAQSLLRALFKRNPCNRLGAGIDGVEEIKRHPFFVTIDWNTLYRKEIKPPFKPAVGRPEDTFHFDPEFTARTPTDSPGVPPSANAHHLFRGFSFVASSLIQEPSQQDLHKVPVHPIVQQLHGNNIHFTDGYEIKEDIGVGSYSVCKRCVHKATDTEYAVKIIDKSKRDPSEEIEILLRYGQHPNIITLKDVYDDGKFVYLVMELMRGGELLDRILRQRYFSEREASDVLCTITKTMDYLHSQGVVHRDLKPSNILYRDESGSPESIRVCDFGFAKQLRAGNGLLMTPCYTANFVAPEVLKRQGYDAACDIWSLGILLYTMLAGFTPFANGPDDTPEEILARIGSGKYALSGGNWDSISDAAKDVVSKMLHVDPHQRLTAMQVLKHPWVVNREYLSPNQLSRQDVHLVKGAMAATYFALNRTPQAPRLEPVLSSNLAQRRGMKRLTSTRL", "sequence (Q15418 whole entry, looked up)": "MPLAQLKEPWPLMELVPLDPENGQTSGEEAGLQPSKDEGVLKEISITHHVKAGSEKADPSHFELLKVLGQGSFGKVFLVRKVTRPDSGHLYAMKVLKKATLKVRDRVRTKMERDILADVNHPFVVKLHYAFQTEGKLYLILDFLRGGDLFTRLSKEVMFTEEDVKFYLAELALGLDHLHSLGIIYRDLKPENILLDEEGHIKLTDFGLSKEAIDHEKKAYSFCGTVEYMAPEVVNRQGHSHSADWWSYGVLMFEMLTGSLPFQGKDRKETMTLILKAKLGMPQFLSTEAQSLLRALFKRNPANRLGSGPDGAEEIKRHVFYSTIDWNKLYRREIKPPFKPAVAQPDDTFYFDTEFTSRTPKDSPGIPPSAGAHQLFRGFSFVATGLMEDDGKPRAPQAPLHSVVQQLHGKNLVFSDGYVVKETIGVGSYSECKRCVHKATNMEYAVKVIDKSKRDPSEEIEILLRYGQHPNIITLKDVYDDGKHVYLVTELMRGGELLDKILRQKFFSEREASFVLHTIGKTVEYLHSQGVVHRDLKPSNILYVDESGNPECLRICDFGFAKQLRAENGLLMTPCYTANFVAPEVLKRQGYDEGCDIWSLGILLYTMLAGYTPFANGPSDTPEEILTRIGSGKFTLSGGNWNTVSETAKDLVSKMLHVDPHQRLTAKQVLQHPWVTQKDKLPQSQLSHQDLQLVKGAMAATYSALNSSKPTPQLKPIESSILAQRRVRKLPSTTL", "assay": "Inhibition of RSK1/2/3 in human HeLa cells lysate at 50 uM pre incubated for 15 mins followed by ADP acyl phosphate probe addition and measured after 10 mins by LC-MS/MS analysis relative to control", "type": "subcellular", "conditions": "time 25.0 min"}, "[15]": {"target": "T1, Mitogen-activated protein kinase 14", "assay": "Inhibition of P38alpha interaction site in human HeLa cells lysate at 2 uM pre incubated for 15 mins followed by ATP acyl phosphate probe addition and measured after 10 mins by LC-MS/MS analysis relative to control", "type": "subcellular", "conditions": "time 25.0 min"}, "[16]": {"target": "Serine/threonine-protein kinase 3/4 (Homo sapiens) (UniProt Q13043+Q13188)", "assay": "Inhibition of MST1/2 in human HeLa cells lysate at 2 uM pre incubated for 15 mins followed by ADP acyl phosphate probe addition and measured after 10 mins by LC-MS/MS analysis relative to control", "type": "subcellular", "conditions": "time 25.0 min"}}, "note": "Active and inactive are the calls of the source. The calls are words filed in the database; no cut-off is given here."}
{"smiles": "CCOc1cc(N2CCC(O)CC2)ccc1Nc1ncc2c(n1)N(C)c1ccccc1C(=O)N2C", "values": [{"measurement": "inhibition", "setting": "[1]", "result": 17.4, "unit": "%"}, {"measurement": "IC50", "setting": "[2]", "result": "> 50", "unit": "µM"}, {"measurement": "inhibition at 50 µM", "setting": "[3]", "result": -14.5, "unit": "%"}, {"measurement": "inhibition", "setting": "[4]", "result": 19.1, "unit": "%"}, {"measurement": "inhibition", "setting": "[5]", "result": "Active"}, {"measurement": "IC50", "setting": "[6]", "result": "> 50", "unit": "µM"}, {"measurement": "IC50", "setting": "[7]", "result": "> 50", "unit": "µM"}, {"measurement": "inhibition", "setting": "[8]", "result": 4.7, "unit": "%"}, {"measurement": "inhibition", "setting": "[9]", "result": -5, "unit": "%"}, {"measurement": "IC50", "setting": "[10]", "result": "> 50", "unit": "µM"}, {"measurement": "IC50", "setting": "[11]", "result": "> 50", "unit": "µM"}, {"measurement": "inhibition", "setting": "[12]", "result": 0, "unit": "%"}, {"measurement": "inhibition", "setting": "[13]", "result": 28, "unit": "%"}, {"measurement": "inhibition", "setting": "[14]", "result": 0.1, "unit": "%"}, {"measurement": "inhibition", "setting": "RPS6KA1/RPS6KA2/RPS6KA3", "result": -2.1, "unit": "%"}, {"measurement": "inhibition", "setting": "[15]", "result": -9.5, "unit": "%"}, {"measurement": "inhibition", "setting": "[16]", "result": -1.2, "unit": "%"}]}
